Source: ChEMBL document CHEMBL4689842, “EUbOPEN Chemogenomics Library wave 1” (2021)

Test system: HEK-293T
Test: Multiplex assay against HEK293T;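 for Population Tubulin-Different-Phenotype (%): share of the cells with healthy nuclei that show this phenotype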
Format: toxicity, cell-based
Conditions: human
Summary of the method: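 Imaging took place on a CQ1 microscope at 37°C and 5% CO2 once compound had been added to live cells stained at seeding with Hoechst33342, BioTracker Green Microtubule Cytoskeleton Dye, MitoTracker Red and Annexin V Alexa Fluor 680. CellPathfinder machine-learning gating classed cells as Hoechst high-intensity objects or normal cells, classed normal cells as having healthy, pyknosed or fragmented nuclei, and classed pyknosed cells as mitotic or apoptotic. Tubulin, mitochondrial-mass and membrane-permeability phenotypes are per cents of the healthy-nucleus cells.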

[1] = 12 h, 1 µM, compound concentration 1 uM, replicate 1
[2] = 12 h, 1 µM, compound concentration 1 uM, replicate 2
[3] = 12 h, 10 µM, compound concentration 10 uM, replicate 1
[4] = 12 h, 10 µM, compound concentration 10 uM, replicate 2
[5] = 24 h, 1 µM, compound concentration 1 uM, replicate 1
[6] = 24 h, 1 µM, compound concentration 1 uM, replicate 2
[7] = 24 h, 10 µM, compound concentration 10 uM, replicate 1
[8] = 24 h, 10 µM, compound concentration 10 uM, replicate 2
[9] = 48 h, 1 µM, compound concentration 1 uM, replicate 1
[10] = 48 h, 1 µM, compound concentration 1 uM, replicate 2
[11] = 48 h, 10 µM, compound concentration 10 uM, replicate 1
[12] = 48 h, 10 µM, compound concentration 10 uM, replicate 2

CCCSc1nc(N[C@@H]2C[C@H]2c2ccc(F)c(F)c2)c2nnn([C@@H]3C[C@H](OCCO)[C@@H](O)[C@H]3O)c2n1 [TICAGRELOR]
Population Apoptotic (%) [1]: 56%
Population Fragmented Nuclei (%) [1]: 19%
Population Healthy Nuclei (%) [1]: 35%
Population Hoechst High Intensity Objects (%) [1]: 18%
Population Membrane Permeable-Phenotype (%) [1]: 4%
Population Mitochondria Different-Phenotype (%) [1]: 89%
Population Mitotic Cells (%) [1]: 43%
Population Normal (%) [1]: 81%
Population Pyknosed Nuclei (%) [1]: 45%
Population Tubulin-Different-Phenotype (%) [1]: 54%
Total Cell Count [1]: 167
Population Apoptotic (%) [2]: 9%
Population Fragmented Nuclei (%) [2]: 3%
Population Healthy Nuclei (%) [2]: 49%
Population Hoechst High Intensity Objects (%) [2]: 3%
Population Membrane Permeable-Phenotype (%) [2]: 10%
Population Mitochondria Different-Phenotype (%) [2]: 21%
Population Mitotic Cells (%) [2]: 90%
Population Normal (%) [2]: 96%
Population Pyknosed Nuclei (%) [2]: 46%
Population Tubulin-Different-Phenotype (%) [2]: 27%
Total Cell Count [2]: 190
Population Apoptotic (%) [3]: 68%
Population Fragmented Nuclei (%) [3]: 34%
Population Healthy Nuclei (%) [3]: 4%
Population Hoechst High Intensity Objects (%) [3]: 20%
Population Membrane Permeable-Phenotype (%) [3]: 14%
Population Mitochondria Different-Phenotype (%) [3]: 85%
Population Mitotic Cells (%) [3]: 31%
Population Normal (%) [3]: 79%
Population Pyknosed Nuclei (%) [3]: 60%
Population Tubulin-Different-Phenotype (%) [3]: 85%
Total Cell Count [3]: 178
Population Apoptotic (%) [4]: 85%
Population Fragmented Nuclei (%) [4]: 6%
Population Healthy Nuclei (%) [4]: 26%
Population Hoechst High Intensity Objects (%) [4]: 4%
Population Membrane Permeable-Phenotype (%) [4]: 2%
Population Mitochondria Different-Phenotype (%) [4]: 95%
Population Mitotic Cells (%) [4]: 14%
Population Normal (%) [4]: 95%
Population Pyknosed Nuclei (%) [4]: 66%
Population Tubulin-Different-Phenotype (%) [4]: 93%
Total Cell Count [4]: 176
Population Apoptotic (%) [5]: 46%
Population Fragmented Nuclei (%) [5]: 23%
Population Healthy Nuclei (%) [5]: 32%
Population Hoechst High Intensity Objects (%) [5]: 18%
Population Membrane Permeable-Phenotype (%) [5]: 2%
Population Mitochondria Different-Phenotype (%) [5]: 75%
Population Mitotic Cells (%) [5]: 53%
Population Normal (%) [5]: 81%
Population Pyknosed Nuclei (%) [5]: 44%
Population Tubulin-Different-Phenotype (%) [5]: 45%
Total Cell Count [5]: 181
Population Apoptotic (%) [6]: 18%
Population Fragmented Nuclei (%) [6]: 4%
Population Healthy Nuclei (%) [6]: 62%
Population Hoechst High Intensity Objects (%) [6]: 3%
Population Membrane Permeable-Phenotype (%) [6]: 7%
Population Mitochondria Different-Phenotype (%) [6]: 28%
Population Mitotic Cells (%) [6]: 81%
Population Normal (%) [6]: 96%
Population Pyknosed Nuclei (%) [6]: 33%
Population Tubulin-Different-Phenotype (%) [6]: 48%
Total Cell Count [6]: 257
Population Apoptotic (%) [7]: 76%
Population Fragmented Nuclei (%) [7]: 35%
Population Healthy Nuclei (%) [7]: 6%
Population Hoechst High Intensity Objects (%) [7]: 21%
Population Mitochondria Different-Phenotype (%) [7]: 77%
Population Mitotic Cells (%) [7]: 23%
Population Normal (%) [7]: 78%
Population Pyknosed Nuclei (%) [7]: 57%
Population Tubulin-Different-Phenotype (%) [7]: 88%
Total Cell Count [7]: 178
Population Apoptotic (%) [8]: 89%
Population Fragmented Nuclei (%) [8]: 4%
Population Healthy Nuclei (%) [8]: 26%
Population Hoechst High Intensity Objects (%) [8]: 7%
Population Membrane Permeable-Phenotype (%) [8]: 0%
Population Mitochondria Different-Phenotype (%) [8]: 95%
Population Mitotic Cells (%) [8]: 10%
Population Normal (%) [8]: 92%
Population Pyknosed Nuclei (%) [8]: 69%
Population Tubulin-Different-Phenotype (%) [8]: 95%
Total Cell Count [8]: 182
Population Apoptotic (%) [9]: 55%
Population Fragmented Nuclei (%) [9]: 23%
Population Healthy Nuclei (%) [9]: 40%
Population Hoechst High Intensity Objects (%) [9]: 12%
Population Membrane Permeable-Phenotype (%) [9]: 3%
Population Mitochondria Different-Phenotype (%) [9]: 51%
Population Mitotic Cells (%) [9]: 44%
Population Normal (%) [9]: 87%
Population Pyknosed Nuclei (%) [9]: 36%
Population Tubulin-Different-Phenotype (%) [9]: 50%
Total Cell Count [9]: 216
Population Apoptotic (%) [10]: 11%
Population Fragmented Nuclei (%) [10]: 5%
Population Healthy Nuclei (%) [10]: 78%
Population Hoechst High Intensity Objects (%) [10]: 4%
Population Membrane Permeable-Phenotype (%) [10]: 4%
Population Mitochondria Different-Phenotype (%) [10]: 12%
Population Mitotic Cells (%) [10]: 88%
Population Normal (%) [10]: 95%
Population Pyknosed Nuclei (%) [10]: 16%
Population Tubulin-Different-Phenotype (%) [10]: 31%
Total Cell Count [10]: 492
Population Apoptotic (%) [11]: 81%
Population Fragmented Nuclei (%) [11]: 38%
Population Healthy Nuclei (%) [11]: 3%
Population Hoechst High Intensity Objects (%) [11]: 24%
Population Membrane Permeable-Phenotype (%) [11]: 50%
Population Mitochondria Different-Phenotype (%) [11]: 75%
Population Mitotic Cells (%) [11]: 18%
Population Normal (%) [11]: 75%
Population Pyknosed Nuclei (%) [11]: 58%
Population Tubulin-Different-Phenotype (%) [11]: 75%
Total Cell Count [11]: 173
Population Apoptotic (%) [12]: 92%
Population Fragmented Nuclei (%) [12]: 7%
Population Healthy Nuclei (%) [12]: 29%
Population Hoechst High Intensity Objects (%) [12]: 5%
Population Membrane Permeable-Phenotype (%) [12]: 2%
Population Mitochondria Different-Phenotype (%) [12]: 97%
Population Mitotic Cells (%) [12]: 7%
Population Normal (%) [12]: 94%
Population Pyknosed Nuclei (%) [12]: 63%
Population Tubulin-Different-Phenotype (%) [12]: 86%
Total Cell Count [12]: 164

CC(C)(C)NC[C@H](O)COc1nsnc1N1CCOCC1 [TIMOLOL]
Population Apoptotic (%) [1]: 47%
Population Fragmented Nuclei (%) [1]: 10%
Population Healthy Nuclei (%) [1]: 39%
Population Hoechst High Intensity Objects (%) [1]: 14%
Population Membrane Permeable-Phenotype (%) [1]: 4%
Population Mitochondria Different-Phenotype (%) [1]: 77%
Population Mitotic Cells (%) [1]: 52%
Population Normal (%) [1]: 85%
Population Pyknosed Nuclei (%) [1]: 50%
Population Tubulin-Different-Phenotype (%) [1]: 36%
Total Cell Count [1]: 281
Population Apoptotic (%) [2]: 12%
Population Fragmented Nuclei (%) [2]: 5%
Population Healthy Nuclei (%) [2]: 48%
Population Hoechst High Intensity Objects (%) [2]: 3%
Population Membrane Permeable-Phenotype (%) [2]: 8%
Population Mitochondria Different-Phenotype (%) [2]: 19%
Population Mitotic Cells (%) [2]: 87%
Population Normal (%) [2]: 96%
Population Pyknosed Nuclei (%) [2]: 45%
Population Tubulin-Different-Phenotype (%) [2]: 22%
Total Cell Count [2]: 280
Population Apoptotic (%) [3]: 55%
Population Fragmented Nuclei (%) [3]: 9%
Population Healthy Nuclei (%) [3]: 40%
Population Hoechst High Intensity Objects (%) [3]: 13%
Population Membrane Permeable-Phenotype (%) [3]: 2%
Population Mitochondria Different-Phenotype (%) [3]: 87%
Population Mitotic Cells (%) [3]: 44%
Population Normal (%) [3]: 86%
Population Pyknosed Nuclei (%) [3]: 49%
Population Tubulin-Different-Phenotype (%) [3]: 53%
Total Cell Count [3]: 293
Population Apoptotic (%) [4]: 8%
Population Fragmented Nuclei (%) [4]: 3%
Population Healthy Nuclei (%) [4]: 50%
Population Hoechst High Intensity Objects (%) [4]: 3%
Population Membrane Permeable-Phenotype (%) [4]: 4%
Population Mitochondria Different-Phenotype (%) [4]: 23%
Population Mitotic Cells (%) [4]: 91%
Population Normal (%) [4]: 96%
Population Pyknosed Nuclei (%) [4]: 46%
Population Tubulin-Different-Phenotype (%) [4]: 17%
Total Cell Count [4]: 261
Population Apoptotic (%) [5]: 49%
Population Fragmented Nuclei (%) [5]: 8%
Population Healthy Nuclei (%) [5]: 43%
Population Hoechst High Intensity Objects (%) [5]: 12%
Population Membrane Permeable-Phenotype (%) [5]: 1%
Population Mitochondria Different-Phenotype (%) [5]: 58%
Population Mitotic Cells (%) [5]: 50%
Population Normal (%) [5]: 87%
Population Pyknosed Nuclei (%) [5]: 47%
Population Tubulin-Different-Phenotype (%) [5]: 41%
Total Cell Count [5]: 293
Population Apoptotic (%) [6]: 8%
Population Fragmented Nuclei (%) [6]: 7%
Population Healthy Nuclei (%) [6]: 67%
Population Hoechst High Intensity Objects (%) [6]: 1%
Population Membrane Permeable-Phenotype (%) [6]: 11%
Population Mitochondria Different-Phenotype (%) [6]: 12%
Population Mitotic Cells (%) [6]: 91%
Population Normal (%) [6]: 98%
Population Pyknosed Nuclei (%) [6]: 24%
Population Tubulin-Different-Phenotype (%) [6]: 30%
Total Cell Count [6]: 363
Population Apoptotic (%) [7]: 44%
Population Fragmented Nuclei (%) [7]: 6%
Population Healthy Nuclei (%) [7]: 57%
Population Hoechst High Intensity Objects (%) [7]: 12%
Population Membrane Permeable-Phenotype (%) [7]: 2%
Population Mitochondria Different-Phenotype (%) [7]: 70%
Population Mitotic Cells (%) [7]: 55%
Population Normal (%) [7]: 87%
Population Pyknosed Nuclei (%) [7]: 35%
Population Tubulin-Different-Phenotype (%) [7]: 40%
Total Cell Count [7]: 360
Population Apoptotic (%) [8]: 8%
Population Fragmented Nuclei (%) [8]: 3%
Population Healthy Nuclei (%) [8]: 71%
Population Hoechst High Intensity Objects (%) [8]: 3%
Population Membrane Permeable-Phenotype (%) [8]: 4%
Population Mitochondria Different-Phenotype (%) [8]: 17%
Population Mitotic Cells (%) [8]: 91%
Population Normal (%) [8]: 96%
Population Pyknosed Nuclei (%) [8]: 24%
Population Tubulin-Different-Phenotype (%) [8]: 18%
Total Cell Count [8]: 355
Population Apoptotic (%) [9]: 52%
Population Fragmented Nuclei (%) [9]: 18%
Population Healthy Nuclei (%) [9]: 46%
Population Hoechst High Intensity Objects (%) [9]: 10%
Population Membrane Permeable-Phenotype (%) [9]: 6%
Population Mitochondria Different-Phenotype (%) [9]: 23%
Population Mitotic Cells (%) [9]: 47%
Population Normal (%) [9]: 89%
Population Pyknosed Nuclei (%) [9]: 34%
Population Tubulin-Different-Phenotype (%) [9]: 33%
Total Cell Count [9]: 373
Population Apoptotic (%) [10]: 16%
Population Fragmented Nuclei (%) [10]: 5%
Population Healthy Nuclei (%) [10]: 82%
Population Hoechst High Intensity Objects (%) [10]: 2%
Population Mitochondria Different-Phenotype (%) [10]: 3%
Population Mitotic Cells (%) [10]: 83%
Population Normal (%) [10]: 97%
Population Pyknosed Nuclei (%) [10]: 12%
Population Tubulin-Different-Phenotype (%) [10]: 25%
Total Cell Count [10]: 733
Population Apoptotic (%) [11]: 42%
Population Fragmented Nuclei (%) [11]: 12%
Population Healthy Nuclei (%) [11]: 65%
Population Hoechst High Intensity Objects (%) [11]: 5%
Population Membrane Permeable-Phenotype (%) [11]: 0%
Population Mitochondria Different-Phenotype (%) [11]: 23%
Population Mitotic Cells (%) [11]: 57%
Population Normal (%) [11]: 94%
Population Pyknosed Nuclei (%) [11]: 22%
Population Tubulin-Different-Phenotype (%) [11]: 20%
Total Cell Count [11]: 545
Population Apoptotic (%) [12]: 6%
Population Fragmented Nuclei (%) [12]: 7%
Population Healthy Nuclei (%) [12]: 85%
Population Hoechst High Intensity Objects (%) [12]: 2%
Population Membrane Permeable-Phenotype (%) [12]: 2%
Population Mitochondria Different-Phenotype (%) [12]: 4%
Population Mitotic Cells (%) [12]: 93%
Population Normal (%) [12]: 97%
Population Pyknosed Nuclei (%) [12]: 7%
Population Tubulin-Different-Phenotype (%) [12]: 17%
Total Cell Count [12]: 660
